Experimental data as given in the RNAGym collection of RNA variant scans (doi:10.1101/gad.245936.114).
This sample holds only a part of the variants without activity.

B1: tRNA (parent)
chain: CUCUCGGUAGCCAAGUUGGUUUAAGGCGCAAGACUUUAAUUUAUCACUACGAAAUCUUGAGAUCGGGCGUUCGACUCGCCCCCGGGAGAUUUUUUCCUCGAGCAA

Variants of: B1
Assay: nonsense suppression (GFP-seq) (ratio to wild type); higher = more function; SUP4oc tRNA, yeast GFP reporter sort-seq
In short: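 Nonsense suppression (GFPSEQ) is the median GFP/RFP ratio of each sorting bin, weighted by the variant's estimated share of cells in that bin and expressed relative to the unmutated parent tRNA. Yeast strains carried genome-integrated variants of an ochre-suppressor tRNA from a library with ~3% random mutations, plus a galactose-driven GFP ochre reporter and RFP, and were grown in raffinose/galactose medium containing 80 mg/L adenine. Cells were sorted into GFP/RFP bins, each bin was Illumina-sequenced (phred ≥30), and variants were kept only with ≥100 reads and ≥30 cells.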

Row | Variant | nonsense suppression
1 | CUCUCGGUAGCCAAGUAGGUUUAAGGCGCAAGGCUUUAAUUUAUCACUACGAAAUCUUGAGAUCGGGCGUUCGACUCGCCCCCGGGAGAUUUUUUCCUCGAGCAA | 0.104
2 | CUCUCGGUAGCCAAGUAGGGUUAAGGCGCAAAACUUUAAUUUAUCACUACGAAAUCUUGAAAUCGGGCGUUCGACUCGCUCCCGGGAGAUUUUUUCCUCGAGCAA | ≤ 0.026
3 | CUCUCGGUAGCCAAGUAGGUUUAAGGCGCAAGACUUUAAUUUAUCACUACGAAAUCUUGAGAUCGGGCGGUCGACUCGCCCCCGGGAGAUUUUUUCCUCGAGCAA | ≤ 0.026
4 | CUCUCGGUAGCCAAGUCGGUUUAAGGCGCUAGACUUUAAUUUAUCACUACGAAAUCUUGAGAUCGGGCGUUCGACUCGCCCCCGGGAGAUUUUUUCCUCGAGCAA | 0.16
5 | CUCUCGGUAGCCAAGUCGGUUUAAGGCGCGAGACUUUAAUUUAUCACUACGAAAUCUUGAGAUCGGGCGUUCGACUCGCCCCCGGGAGAUUUUUUCCUCGAGCAA | 0.326
6 | CUCUCGGUAGCCAAGUCGGUUUAAGGCGCAAGACUUUAAUUUAUCACUACGAAAUCUUGAGCUCGGGCGUUCGACUCGCCCCCGGGAGAUUUUUUCCUCGAGCAA | 0.734
7 | CUCUCGGUAGCCAAGUAGGUUUCAGGCGCAAGACUUUAAUUUAUCACUACGAAAUCUUGAGAUCGGGCGUCCGACUCGCCCCCGGGAGAUUUUUUCCUCGAGCAA | ≤ 0.026
8 | CUCUCGGUAGCCAAGUCGGUUUAGGGCGCAAGACUUUAAUUUAUCACUACGAAAUCUUGAGAUCGGGCGUUCGACUCGCCCCCGGGAGAUUUUUUCCUCGAGCAA | 0.0323
9 | CUCUCGGUAGCCAAGUCGGUUUACGGCGCAAGACUUUAAUUUAUCACUACGAAAUCUUGAGAUCGGGCGUUCGACUCGCCCCCGGGAGAUUUUUUCCUCGAGCAA | 0.276
10 | CUCUCGGUAGCCAAGUCGGUUUAAGGCGCAAGACUUUAAUUUAUCACUACGAAAUCUUGAGAUCGGGCGUUCGACUCGCCCCCGGGAGAUUUUUUCCUCGAGCAA | 1.05
11 | CUCUCGGUAGCCAAGUAGGUUUAAGGCGCAAGACUUUAAUUUAUCACUACGAAAUCUUGAGAUCGGGCGUUCGACUCGCCCCCGGGAGAUUUUUUCCUCGAGCAA | 0.937
12 | CUCUCGGUAGCCAAGUAGGUUUAAGGCUCACGACUUUAAUUUAUCACUACGAAAUCUUGAGAUCGGGCGUUCGACUCGCGCCCCGAAGAUUUUUUCCUCGAGCAA | ≤ 0.026
13 | CUCUCGGUAGCCAAGUCGGUUUAAGGCGCGGGACUUUAAUUUAUCACUACGAAAUCUUGAGAUCGGGCGUUCGACUCGCCCCCGGGAGAUUUUUUCCUCGAGCAA | 0.0827
14 | CUCUCGGUAGCCAAGUAGGUUUAAGGCGCAAGACUUUAAUUUAUCACUACGAAACCUUGAGAUCGGGCGUUCGACUCGCCCCCGGGAGAUUUUUUCCUCGAGCAA | 0.176
15 | CUCUCGGUAGCCAAGUAGGUAUAAGGCGCAAGACUUUAAUUUAUCACUACGAAAUCUUGAGAUCGGGCGUUCGACUCGCCCCCGGGAGAUUUUUUCCUCGAGCAA | 0.966
16 | CUCUCGGUAGCCAAGUCGGUUUAAGGCGGAAGACUUUAAUUUAUCACUACGAAAUCUUGAGAUCGGGCGUUCGACUCGCCCCCGGGAGAUUUUUUCCUCGAGCAA | ≤ 0.026
17 | CUCUCGGUAGCCAAGUAGGUUUAAGGCGCAGGACUUUAAUUUAUCACUACGAAAUCUUGAGAUCGGGCGUUGGACACUCCCCCGGGAGAUUUUUUCCUCGAGCAA | ≤ 0.026
18 | CUCUCGGUAGCCAAGUCGGUUUAAGGCGAAAGACUUUAAUUUAUCACUACGAAAUCUUGAGAUCAGGCGUUUGACUUGCCCCCGGGAGAUUUUUUCCUCGAGCAA | ≤ 0.026
19 | CUCUCGGUAGCCAAGUCGGUUUAAGGCGCAAGACUUUAAUUUAUCACUACGAAAUCUUGAGAUCGGGCGUUCGACUCGCCCCCGGGGGAUUUUUUCCUCGAGCAA | 0.226
20 | CUCUCGGUAGCCAAGUAGGUUUAAGGCGCAAGACUUUAAUUUAUCACUACGAAAUCUUGAGAACGGGCGUUCGACCCGCCCCCGGGAGAUUUUUUCCUCGAGCAA | 0.155
21 | CUCUCGGUAGCCAAGUAGGUUUAAGGCGCGAGACUUUAAUUUAUCACUACGAAAUCUUGAGAUCGGGCGUUCGACUCGCCCCCGGGAGAUUUUUUCCUCGAGCAA | 0.369
22 | CUCUCGGUAGCCAAGUCGGUUUAAGGCGCAAGACUUUAAUUUAUCACUACGAAUUCUUGAGAUCGGGCGUUCGACUCGCCCCCGGGAGAUUUUUUCCUCGAGCAA | 0.788
23 | CUCUCGGUAGCCAAGUAGGUUUAAGGCGCAAGACUUUAAUUUAUCACUACGAAAUCUUGCGAUCGGGCGUUCGACUCGCCCCCGGGAGAUUUUUUCCUCGAGCAA | 0.19
24 | CUCUCGGUAGCCAAGUAGGUUUAAGGCGCAAGACUUUAAUUUAUCACUACGAAAUCUUGAGAUCGGGCGUUCGACUCGACCCCGGGAGAUUUUUUCCUCGAGCAA | ≤ 0.026
25 | CUCUCGGUAGCCAAGUAGGUUUAAGGCGCAAGACUUUAAUUUAUCACUACGAAGUCUUGAGAUCGGGCGUUCGACUCGCCCCCGUGAGAUUUUUUCCUCGAGCAA | ≤ 0.026
26 | CUCUCGGUAGCCAAGUAUGUUUAAGGCGCAAGACUUUAAUUUAUCACUACGAAAUCUUGAGAUCGGGCGUUCGACUCGCCCCCGGGAGAUUUUUUCCUCGAGCAA | ≤ 0.026
27 | CUCUCGGUAGCCAAGUAGGUUUAAGUCGCAAGACUUUAAUUUAUCACUACGAAAUCUUGAGAUCGGGCGUUCGACUCGCCCCCGGGAGUUUUUUUCCUCGAGCAA | ≤ 0.026

Row | Variant | nonsense suppression
28 | CUCUCGGUAGCCAAGUCGGUUUAAGGCGCAAGACUUUAAUUUAUCACUACGAAAUCUUGAGGUCGGGCGCUCGACUCGCCCCCGGGAGAUUUUUUCCUCGAGCAA | ≤ 0.026
29 | CUCUCGGUAGCCAAGGUGGUUUAAGGCGCAAGACUUUAAUUUAUCACUACGAAAUCUUGAGAUCGGGCGUUCGACGCGCCCCCGGCAGAUUUUUUCCUCGAGCAA | ≤ 0.026
30 | CUCUCGGUAGCCAAGUAGGUUUAAGGCGCAAGACUUUAAUUUAUCACUACGAAAUCUUGAGAUCGGGCGUUCGACCCGCCCCCGGGAGAUUUUUUCCUCGAGCAA | 1.06
31 | CUCUCGGUAGCCAAGUAGGUUUAAGGCGCAAGACUUUAAUUUAUCACUACGAAAUCUUGACAUCGGGCGUUCGACUCGCCCCCGGGAGAUUUUUUCCUCGAGCAA | 0.665
32 | CUCUCGGUAGCCAAGUAGGUUUAAGGCGCAAGACUUUAAUUUAUCACUACGAAAUCUUGAAAUCGGGCGUUCGACUCGCCCCCGGGAGAUUUUUUCCUCGAGCAA | 0.83
33 | CUCUCGGUAGCCAAGGUGGUUUAAGGCGCAAGACUUUAAUUUAUCACUACGAAAUCUUGAGAUCGGGCGUUCGACCCGCCCCCGGGAGAUUUUUUCCUCGAGCAA | 1.07
34 | CUCUCGGUAGCCAAGUAGGUUUAAGGCGCAAGACUUUAAUUUAUCACUACGAAAUCUUGAGAUCGGGCGUUCGACUCUCCCCCGGGAGAUUUUUUCCUCGAGCAA | 0.186
35 | CUCUCGGUAGCCAAGUAGGUUUAAGGCGCAAGACUUUAAUUUAUCACUACGAAAUCUUGAGAUCGGGCGUUCGACUCACCCCCGGGAGAUUUUUUCCUCGAGCAA | 0.449
36 | CUCUCGGUAGCCAAGUAGGUUUAAGGCGUAAGACUUUAAUUUAUCACUACGAAAUCUUGAGAUCGGGCGUUCGACUCGCCCCCGGGAGAUUUUUUCCUCGAGCAA | 1.15
37 | CUCUCGGUAGCCAAGUAGGUCUAAGGCGCAAGACUUUAAUUUAUCACUACGAAAUCUUGAGAUCGGGCGUUCGACUCGCCCCCGAGAGAUUUUUUCCUCGAGCAA | 1.06
38 | CUCUCGGUAGCCAAGUCGGUUUAAGGCGCAAGGCUUUAAUUUAUCACUACGAAAUCUUGAGAUCGGGCGUUCGACUCGCCCCCGGGAGAUUUUUUCCUCGAGCAA | 0.0608
39 | CUCUCGGUAGCCAAGUAGGUUUAAGGCGCAACACUUUAAUUUAUCACUACGAAAUCUUGAGAUCGGGCGUGCGACUCGCCCCCGGGAGAUUUUUUCCUCGAGCAA | 0.0947
40 | CUCUCGGUAGCCAAGUAGGUUUAAGGCGCAAGAUUUUAAUUUAUCACUACGAAAUCUUGAGAUCGGGCGUUCGUCUCGCCCCCGGGAGAUUUUUUCCUCGAGCAA | ≤ 0.026
41 | CUCUCGGUAGCCAAGUAGGUUGAAGGCGCAAGACUUUAAUUUAUCACUACGAAAUCUUGAGAUCGGGCGUUCGACUCGCCCCCGGGAGAUUUUUUCCUCGAGCAA | 1.03
42 | CUCUCGGUAGCCAAGUAGGUUUUAGGCGCAAGACUUUAAUUUAUCACUACGAAAUCUUGAGAUCGGGCGUUCGACUCGCCCCCAGGAGAUUUUUUCCUCGAGCAA | ≤ 0.026
43 | CUCUCGGUAGCCAAGUAGGUUUAACGCGCAAGACUUUAAUUUAUCACUACGAAAUCUUGAGAUCGGGCGUUCGACUCGCCCCCGGGAGAUUUUUUCCUCGAGCAA | 0.068
44 | CUCUCGGUAGCCAAGUAGGUUUAGGGCGCAAGACUUUAAUUUAUCACUACGAAAUCUUGAGAUCGGGCGUUCGACUCGCCCCCGGGAGAUUUUUUCCUCGAGCAA | 0.0262
45 | CUCUCGGUAGCCAAGUAGGUUUACGGCGCAAGACUUUAAUUUAUCACUACGAAAUCUUGAGAUCGGGCGUUCGACUCGCCCCCGGGAGAUUUUUUCCUCGAGCAA | 0.902
46 | CUCUCGGUAGCCAAGUAGGUUUAUGGCGCAAGACUUUAAUUUAUCACUACGAAAUCUUGAGAUCGGGCGUUCGACUCGCCCCCGGGAGAUUUUUUCCUCGAGCAA | 0.2
47 | CUCUCGGUAGCCAAGUAGGUUUAAGGCGCAAGCCUUUAAUUUAUCACUACGAAAUCUUGAGAUCGGGCGUUCGACCCGAUCCCGGGAGAUUUUUUCCUCGAGCAA | ≤ 0.026
48 | CUCUCGGUAGCCAAGUCGGUUUAAGGCGCAAGACUUUAAUUUAUCACUACGAAAUCUUGGGAUCGGGCGUUCGACUCGCCCCCGGGAGAUUUUUUCCUCGAGCAA | 0.411
49 | CUCUCGGUAGCCAAGUCGGUUUAAGGCGCAAGACUUUAAUUUAUCACUACGAAAUCUUGCGAUCGGGCGUUCGACUCGCCCCCGGGAGAUUUUUUCCUCGAGCAA | 0.196
50 | CUCUCGGUAGCCAAGUAGGUUUAAGGCACAAGACUUUAAUUUAUCACUACGAAAUCUUGAGAUCGGGCGUUCGACUCGCCCCCGAGAGAUUUUUUCCUCGAGCAA | 1.02
51 | CUCUCGGUAGCCAAGUAGGUUUAAGGCGCAAGACUUUAAUUUAUCACUACGAAAUCUUGAGAUCGGGCGUUCGACUCGCCCCCGGGGGAUUUUUUCCUCGAGCAA | 1.19
52 | CUCUCGGUAGCCAAGUCGGUUUAAGGCGCAAGACUUUAAUUUAUCACUACGAAAUCUUGAGAUCGGGAGUUCGACUCGCCCUCGGGAGAUUUUUUCCUCGAGCAA | ≤ 0.026
53 | CUCUCGGUAGCCAAGUCGGUUUAAGGCGCAAGACUUUAAUUUAUCACUACGAAAUCUUGAGAUCGGGCGUUGGACUCGCCCCCGGGAGAUUUUUUCCUCGAGCAA | ≤ 0.026
54 | CUCUCGGUAGCCAAGUAGGUUUCAGGCGCAAGACUUUAAUUUAUCACUACGAAAUCUUGAGAUCGGGGGUUCGACUCGCCCCCGGGAGAUUUUUUCCUCGAGCAA | ≤ 0.026
